Key:
HCT-15 = test: Antiproliferative activity against drug resistant HCT15 cell line expressing MDR1 by Alamar Blue assay; format: functional, cell-based; conditions: Homo sapiens
Procedure, shortened: (§1)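 Cells in exponential growth seeded at 4000–6000 per well, held 24 h at 37 °C, 5% CO2 before compound; T0 population read by AlamarBlue at time of addition. Compounds in DMSO diluted into complete medium; 72 h exposure at 37 °C, 5% CO2. Viable cells quantified with AlamarBlue; IC50 as 50% growth inhibition; triplicate.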

ACHN = test: Antiproliferative activity against drug resistant ACHN cell line expressing MDR1 by Alamar Blue assay; format: functional, cell-based; conditions: Homo sapiens; procedure, shortened: as §1
NCI-H69 = test: Antiproliferative activity against drug sensitive NCI-H69 cell line by Alamar Blue assay; format: functional, cell-based; conditions: Homo sapiens; procedure, shortened: as §1
H69AR = test: Antiproliferative activity against drug resistant H69AR cell line expressing MRP1 by Alamar Blue assay; format: functional, cell-based; conditions: Homo sapiens; procedure, shortened: as §1
NCI-H460 = test: Inhibition of proliferation of human H460 cells; format: functional, cell-based; procedure, shortened: as §1
HT-29 = test: Cytotoxicity against human HT29 cells; format: cell-based
Procedure, shortened: (§2)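 Exponentially growing cells seeded at 4000–6000 per well and incubated 24 h (37 °C, 5% CO₂) before dosing. Cell population at time of drug addition (T₀) measured by AlamarBlue. Compounds dissolved in DMSO, diluted in complete medium, and exposed for 72 h. Viable cells quantified by AlamarBlue. IC₅₀ is 50% growth inhibition. Assays run in triplicate.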

PC-3 = test: Cytotoxicity against human PC3 cells; format: cell-based; procedure, shortened: as §2
HeLa = test: Cytotoxicity against human HeLa cells; format: cell-based; procedure, shortened: as §1
[1] = Antiproliferative activity against drug sensitive Messa cell line by Alamar Blue assay; format: functional, cell-based; conditions: Homo sapiens, MES-SA; procedure, shortened: as §1
[2] = Antiproliferative activity against drug resistant Messa/DX5 cell line expressing MDR1 by Alamar Blue assay; format: functional, cell-based; conditions: Homo sapiens, MES-SA/Dx5; procedure, shortened: as §1
[3] = (§3) Displacement of [3H]colchicine from tubulin in bovine brain at 500 nM; parameters: species or system Bos taurus
Procedure, shortened: (§4)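 Purified tubulin (bovine brain, HeLa or MCF-7 source) preincubated with compound 10 min at 37 °C, then [3H]colchicine added and incubated a further 30 min at 37 °C. Samples spotted on DE81 filters, washed three times to remove unbound label; bound [3H]colchicine counted by scintillation.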

Bos taurus = species on record: Bos taurus; test: as §3; procedure, shortened: as §4
Tubulin [4] = test: Displacement of [3H]colchicine from tubulin in HeLa cells; format: cell-based, Homo sapiens; procedure, shortened: as §4
Tubulin [5] = test: Displacement of [3H]colchicine from tubulin in MCF7 cells; format: cell-based, Homo sapiens; procedure, shortened: as §4
[6] = Inhibition of bovine tubulin polymerization; parameters: species or system Bos taurus
Procedure, shortened: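 Purified bovine tubulin incubated with compound in buffer with 10% glycerol using a commercial kit; microtubule formation followed as rise in fluorescence intensity of the reaction mixture; IC50 from concentration-dependent inhibition.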

Row | Structure (SMILES) | IC50 (HCT-15) | IC50 (ACHN) | IC50 (NCI-H69) | IC50 (NCI-H460) | IC50 (H69AR) | IC50 [1] | IC50 [2] | other results
1 | COc1cc(C(=O)c2n[nH]c3c(CCCO)c(OC)ccc23)cc(OC)c1OC | – | – | – | 283 nM | – | – | – | –
2 | CC[C@]1(O)C[C@@H]2CN(CCc3c([nH]c4ccccc34)[C@@](C(=O)OC)(c3cc4c(cc3OC)N(C)[C@H]3[C@@](O)(C(=O)OC)[C@H](OC(C)=O)[C@]5(CC)C=CCN6CC[C@]43[C@@H]65)C2)C1 [VINBLASTINE] | 79.4 nM | 25 nM | 1.6 nM | – | 1.6 nM | 1.6 nM | 8.9 nM | –
3 | COc1ccc2c(C(=O)c3cc(OC)c(OC)c(OC)c3)c[nH]c2c1 | – | – | – | 16 nM | – | – | – | –
4 | COc1cc2c(c(OC)c1OC)-c1ccc(OC)c(=O)cc1[C@@H](NC(C)=O)CC2 [COLCHICINE] | 100 nM | 39.8 nM | – | – | – | 6.3 nM | 63 nM | –
5 | COc1cc(C(=O)c2n[nH]c3c(/C=C\CO)c(OC)ccc23)cc(OC)c1OC | – | – | – | 13 nM | – | – | – | –
6 | COc1cc(C(=O)c2n[nH]c3c(C#C[C@H](C)O)c(OC)ccc23)cc(OC)c1OC | – | – | – | 14 nM | – | – | – | –
7 | CC(=O)O[C@H]1C(=O)[C@@]2(C)[C@H]([C@H](OC(=O)c3ccccc3)[C@]3(O)C[C@H](OC(=O)[C@H](O)[C@@H](NC(=O)c4ccccc4)c4ccccc4)C(C)=C1C3(C)C)[C@]1(OC(C)=O)CO[C@@H]1C[C@@H]2O [PACLITAXEL] | 79.4 nM | 25 nM | 1.9 nM | – | 2.5 nM | 1.6 nM | > 1000 nM | –
8 | COc1cccc2c1C(=O)c1c(O)c3c(c(O)c1C2=O)C[C@@](O)(C(C)=O)C[C@@H]3O[C@H]1C[C@H](N)[C@H](O)[C@H](C)O1 [DAUNORUBICIN] | > 400 nM | 63 nM | 100 nM | – | > 1000 nM | 20 nM | > 400 nM | –
9 | COc1ccc(/C=C\c2cc(OC)c(OC)c(OC)c2)cc1O [COMBRETASTATIN A4] | 2.5 nM | 1.6 nM | 1.7 nM | 10 nM | 2.5 nM | 1.6 nM | 1.4 nM | IC50 (HT-29): > 1000 nM; IC50 (PC-3): 3.2 nM; IC50 (HeLa): 2.7 nM
10 | CC#Cc1c(OC)ccc2c(C(=O)c3cc(OC)c(OC)c(OC)c3)c[nH]c12 | – | – | – | > 1000 nM | – | – | – | –
11 | COc1cc(C(=O)c2n[nH]c3c(C#CC(C)(C)O)c(OC)ccc23)cc(OC)c1OC | – | – | – | 195 nM | – | – | – | –
12 | C#Cc1c(OC)ccc2c(C(=O)c3cc(OC)c(OC)c(OC)c3)n[nH]c12 | – | 1.6 nM | 2.5 nM | 3 nM | 2.2 nM | 1.9 nM | 3.9 nM | IC50 (HT-29): 1.7 nM; IC50 (PC-3): 3 nM; IC50 (HeLa): 2.3 nM

Further lines, with some results ahead:

Row | IC50 (HCT-15) | IC50 (ACHN) | IC50 (NCI-H69) | IC50 (NCI-H460) | Structure (SMILES) | IC50 (H69AR) | IC50 [1] | IC50 [2] | other results
13 | 1.9 nM | 1.6 nM | 1.6 nM | 1 nM | CC#Cc1c(OC)ccc2c(C(=O)c3cc(OC)c(OC)c(OC)c3)n[nH]c12 | 2.5 nM | 1.6 nM | 1.9 nM | IC50 (HT-29): 3 nM; IC50 (PC-3): 1.1 nM; IC50 (HeLa): 0.9 nM
14 | 1.9 nM | 1.6 nM | 1.6 nM | 8 nM | COc1cc(C(=O)c2n[nH]c3c(C#CCO)c(OC)ccc23)cc(OC)c1OC | 2.6 nM | 1.7 nM | 1.8 nM | IC50 [3]: 500 nM; Activity (Bos taurus): 70%; IC50 (Tubulin [4]): 46 nM; IC50 (Tubulin [5]): 240 nM; IC50 [6]: 6000 nM; IC50 (HT-29): 1 nM; IC50 (PC-3): 1 nM; IC50 (HeLa): 0.8 nM
15 | – | – | – | 247 nM | COc1cc(C(=O)c2n[nH]c3c(C#CCN)c(OC)ccc23)cc(OC)c1OC | – | – | – | –
16 | – | – | – | 29 nM | COc1cc(C(=O)c2n[nH]c3c(C#C[C@@H](C)O)c(OC)ccc23)cc(OC)c1OC | – | – | – | –
17 | – | – | – | 8 nM | COc1cc(C(=O)c2n[nH]c3c(C#CCCCO)c(OC)ccc23)cc(OC)c1OC | – | – | – | –
18 | – | – | – | 14 nM | COc1cc(C(=O)c2n[nH]c3c(C#CCCO)c(OC)ccc23)cc(OC)c1OC | – | – | – | –
